Experimental data from different studies.
Lines come from different studies, so protocols differ. pEC50, pIC50: −log10 of the molar value.
Read-out: cell growth or viability

| SMILES | cell line | technique | tested at | time | endpoint | value |
| --- | --- | --- | --- | --- | --- | --- |
| C=CC(=O)Nc1ccc(Cn2cc(C[C@@]3(O)C[C@@H]4c5cc(OCc6cc(C)cc(C)c6)c(OCc6cc(C)cc(C)c6)cc5CCN4[C@@H](C)C3)nn2)cc1 | ASPC1 | MTT |  |  | pIC50 | 6.32 |
| COC(=O)c1c(C)ncn1CC(c1c[nH]c2ccc(C)cc12)c1c[nH]c2ccc(C)cc12 | HaCaT | MTS | 20 µM | 24 h | inhibition | 12.2% |
| CC(C)=CCC[C@](C)(O)[C@H]1CC[C@]2(C)[C@@H]1[C@H](O)C[C@@H]1[C@@]3(C)CC[C@H](O[C@@H]4O[C@H](CO)[C@@H](O)[C@H](O)[C@H]4O[C@@H]4O[C@H](CO)[C@@H](O)[C@H](O)[C@H]4O)C(C)(C)[C@@H]3CC[C@]12C | NCI-H358 | MTT |  | 72 h | IC80 | > 100000 nM |
| Cc1cc(Nc2ncc(Cl)c(Nc3ccccc3S(=O)(=O)C(C)C)n2)c(OC(C)C)cc1C1CCNCC1 | KARPAS-299 | MTT | 0.06173 µg/mL | 72 h | inhibition | 62.4% |
| CC(C)C[C@H](NC(=O)[C@H](Cc1ccccc1)NC(=O)c1cnccn1)B(O)O | HEC-1-A | ATP luminescence |  |  | pIC50 | 7.77 |
| COc1cccc(Oc2ccccc2NC(=O)CNC(=O)c2cccc3ccccc23)c1 | SNB-19 | SRB |  | 48 h | GI50 | 617 nM |
| COc1cc(Nc2nccc(-c3cnn4nc(OC)ccc34)n2)cc(C(F)(F)F)c1 | HCC1569 | ATP luminescence |  |  | pIC50 | < 5.52 |
| Cc1c(-c2cccc(C(F)(F)F)c2)sc2[nH]c(=O)n([C@H](C)c3cccc4ccccc34)c(=O)c12 | HCC827 |  | 10 µM |  | inhibition | > 80% |
| Cc1cc(C)cc(COc2cc3c(cc2OCc2cc(C)cc(C)c2)[C@H]2C[C@](O)(Cc4cn(Cc5ccc(Cl)c(Cl)c5)nn4)C[C@H](C)N2CC3)c1 | ASPC1 | MTT |  |  | pIC50 | 6.22 |
| COC(C)(C)CCC[C@](C)(O)[C@H]1CC[C@]2(C)[C@@H]1[C@H](O)C[C@@H]1[C@@]3(C)CC[C@H](O)C(C)(C)[C@@H]3CC[C@]12C | NCI-H358 | MTT |  | 72 h | IC80 | 81700 nM |
| Cc1cc(C)cc(COc2cc3c(cc2OCc2cc(C)cc(C)c2)[C@H]2C[C@](O)(Cc4cn(CCOCCOCCOCCNC(=O)[C@@H](CC(C)C)NC(=O)[C@@H](O)[C@H](N)Cc5ccccc5)nn4)C[C@H](C)N2CC3)c1 | ASPC1 | MTT |  |  | pIC50 | 6.20 |
| CCOC(=O)c1cn(CC(c2cn(C)c3ccc(C)cc23)c2cn(C)c3ccc(C)cc23)c(C)c1C(=O)OC | HaCaT | MTS | 20 µM | 24 h | inhibition | 9.5% |
| Cc1cc(C)cc(COc2cc3c(cc2OCc2cc(C)cc(C)c2)[C@H]2C[C@](O)(Cc4cn(CCOCCOCCOCC(=O)N[C@H](C(=O)N5C[C@H](O)C[C@H]5C(=O)NCc5ccc(-c6scnc6C)cc5)C(C)(C)C)nn4)C[C@H](C)N2CC3)c1 | ASPC1 | MTT |  |  | pIC50 | 6.14 |
| CCOC(=O)c1c(C)ncn1CC(c1cn(C)c2ccc([N+](=O)[O-])cc12)c1cn(C)c2ccc([N+](=O)[O-])cc12 | HaCaT | MTS | 20 µM | 24 h | inhibition | 3.7% |
| Cc1cc(C)cc(COc2cc3c(cc2OCc2cc(C)cc(C)c2)C2CC(O)(Cc4cn(CCCCCCNc5ccc6c(c5)C(=O)N(C5CCC(=O)NC5=O)C6=O)nn4)CC(C)N2CC3)c1 (stereo not drawn) | ASPC1 | MTT |  |  | pIC50 | 5.91 |
| COc1ccc(-c2ccc(-c3ccc(C(=N)N)nc3)s2)cc1 | SNB-19 | SRB |  |  | GI50 | 1720 nM |
| CCCCc1nc(Cl)c(CO)n1Cc1ccc(-c2ccccc2-c2nn[nH]n2)cc1 | WI-38 | MTT |  | 72 h | pEC50 | 5.05 |
| COC(=O)c1c(C)ncn1CC(c1c[nH]c2cc(Br)ccc12)c1c[nH]c2cc(Br)ccc12 | HaCaT | MTS | 20 µM | 24 h | inhibition | 28.8% |
| Cc1cc(C)cc(COc2cc3c(cc2OCc2cc(C)cc(C)c2)C2CC(O)(Cc4cn(CCOCCOCCOCCNC(=O)CNc5ccc6c(c5)C(=O)N(C5CCC(=O)NC5=O)C6=O)nn4)CC(C)N2CC3)c1 (stereo not drawn) | ASPC1 | MTT |  |  | pIC50 | < 5.30 |
| C[C@@H](Oc1cc(-c2cnn(C3CCNCC3)c2)cnc1N)c1c(Cl)ccc(F)c1Cl | KARPAS-299 | MTT | 1 µg/mL | 72 h | inhibition | 85.2% |
| Cc1cc(C)cc(COc2cc3c(cc2OCc2cc(C)cc(C)c2)[C@H]2C[C@](O)(Cc4cn(Cc5cccnc5)nn4)C[C@H](C)N2CC3)c1 | ASPC1 | MTT |  |  | pIC50 | 6.17 |
| CCCCCCCCCCCCCCCCOP(=O)([O-])OCC[N+](C)(C)C | HaCaT | MTS | 20 µM | 24 h | inhibition | 45.5% |
| Cc1cc(C)cc(COc2cc3c(cc2OCc2cc(C)cc(C)c2)[C@H]2C[C@](O)(Cc4cn(Cc5cnccn5)nn4)C[C@H](C)N2CC3)c1 | ASPC1 | MTT |  |  | pIC50 | 6.12 |
| COc1cc(-c2ccc(-c3ccc(C(=N)N)nc3)s2)cc(OC)c1OC | CAKI-1 |  |  |  | GI50 | 1590 nM |
